Laboratory results published in ChEMBL document CHEMBL4130370, “Discovery of 5,6-diaryl-1,2,4-triazines hybrids as potential apoptosis inducers” (Eur J Med Chem, 2017).
Each block holds one compound with its values, some of them ahead of it. Calls of active or inactive are those of the source. The calls are words filed in the database; no cut-off is given here.

How the values were obtained:
[1] = test system: MGC-803; assay: Antiproliferative activity against human MGC803 cells after 48 hrs by MTT assay; assay type: functional, cell-based; details: MGC-803, 48 h
Summary of the method: (§1)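 Cells exposed to compounds for 48 h, then read by MTT. IC50 is the concentration giving 50% inhibition of tumour cell proliferation, taken from dose-response curves. Values are means±SD of three independent experiments. 5-FU was the reference drug.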

[2] = test system: PC-3; assay: Antiproliferative activity against human PC3 cells after 48 hrs by MTT assay; assay type: functional, cell-based; details: PC-3, 48 h; summary of the method: as §1
[3] = test system: ECa-109 cell line; assay: Antiproliferative activity against human EC109 cells after 48 hrs by MTT assay; assay type: functional, cell-based; details: ECa-109, 48 h; summary of the method: as §1
[4] = test system: MGC-803; assay: Induction of apoptosis in human MGC803 cells assessed as decrease in Bcl-xl expression up to 10 uM after 48 hrs by Western blot analysis; assay type: functional, cell-based
[5] = test system: MGC-803; assay: Induction of apoptosis in human MGC803 cells assessed as increase in DR4 expression after 48 hrs by Western blot analysis; assay type: functional, cell-based
Summary of the method: (§2)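 MGC-803 cells treated at 0, 6, 8 or 10 µM for 48 h, then Western blotted. Band levels analysed statistically against control. Results representative of three independent experiments.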

[6] = test system: MGC-803; assay: Induction of apoptosis in human MGC803 cells after 48 hrs Annexin V-FITC/propidium iodide based flow cytometry; assay type: functional, cell-based
Summary of the method: (§3)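 MGC-803 cells treated at 0, 6, 8 or 10 µM for 48 h. Cells then double-stained with Annexin V-FITC and propidium iodide and analysed by biparametric flow cytometry.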

[7] = test system: MGC-803; assay: Induction of apoptosis in human MGC803 cells assessed as necrotic cells at 8 uM after 48 hrs Annexin V-FITC/propidium iodide based flow cytometry (0.1%); assay type: functional; summary of the method: as §3
[8] = test system: MGC-803; assay: Induction of apoptosis in human MGC803 cells assessed as early apoptotic cells at 8 uM after 48 hrs Annexin V-FITC/propidium iodide based flow cytometry (2.3%); assay type: functional; summary of the method: as §3
[9] = test system: MGC-803; assay: Induction of apoptosis in human MGC803 cells assessed as early apoptotic cells at 6 uM after 48 hrs Annexin V-FITC/propidium iodide based flow cytometry (2.3%); assay type: functional; summary of the method: as §3
[10] = test system: MGC-803; assay: Induction of apoptosis in human MGC803 cells assessed as increase in cleaved caspase-9 expression after 48 hrs by Western blot analysis; assay type: functional, cell-based; summary of the method: as §2
[11] = test system: MGC-803; assay: Induction of apoptosis in human MGC803 cells assessed as late apoptotic cells at 10 uM after 48 hrs Annexin V-FITC/propidium iodide based flow cytometry (1%); assay type: functional; summary of the method: as §3
[12] = test system: MGC-803; assay: Induction of apoptosis in human MGC803 cells assessed as increase in cleaved caspase-3 expression after 48 hrs by Western blot analysis; assay type: functional, cell-based; summary of the method: as §2
[13] = test system: MGC-803; assay: Cell cycle arrest in human MGC803 cells assessed as accumulation at G1 phase at 8 uM after 48 hrs by propidium iodide-staining based flow cytometry (50.18%); assay type: functional
Summary of the method: (§4)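 MGC-803 cells treated at 0, 6 or 8 µM for 48 h. Cells then fixed, stained with propidium iodide and analysed by flow cytometry for cell-cycle phase distribution.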

[14] = test system: MGC-803; assay: Cell cycle arrest in human MGC803 cells assessed as accumulation at G2/M phase after 48 hrs by propidium iodide-staining based flow cytometry; assay type: functional; summary of the method: as §4
[15] = test system: MGC-803; assay: Induction of mitochondrial membrane potential loss in human MGC803 cells assessed as collapse of the mitochondrial membrane potential at 10 uM after 48 hrs by JC-1 staining based flow cytometry (reference value: 4.1%); assay type: functional
Summary of the method: (§5)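 MGC-803 cells treated with vehicle or 6, 8 or 10 µM for 48 h. Mitochondrial membrane potential measured by JC-1 dye retention on flow cytometry.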

[16] = test system: MGC-803; assay: Induction of apoptosis in human MGC803 cells assessed as necrotic cells at 10 uM after 48 hrs Annexin V-FITC/propidium iodide based flow cytometry (0.1%); assay type: functional; summary of the method: as §3
[17] = test system: MGC-803; assay: Induction of apoptosis in human MGC803 cells assessed as early apoptotic cells at 10 uM after 48 hrs Annexin V-FITC/propidium iodide based flow cytometry (2.3%); assay type: functional; summary of the method: as §3
[18] = test system: MGC-803; assay: Cell cycle arrest in human MGC803 cells assessed as accumulation at G2/M phase at 8 uM after 48 hrs by propidium iodide-staining based flow cytometry (19.75%); assay type: functional; summary of the method: as §4
[19] = test system: MGC-803; assay: Induction of apoptosis in human MGC803 cells assessed as viable cells at 10 uM after 48 hrs Annexin V-FITC/propidium iodide based flow cytometry (96.5%); assay type: functional; details: MGC-803, 48 h, read-out: Activity; summary of the method: as §3
[20] = test system: MGC-803; assay: Induction of apoptosis in human MGC803 cells assessed as increase in cleaved PARP expression after 48 hrs by Western blot analysis; assay type: functional, cell-based; summary of the method: as §2
[21] = test system: MGC-803; assay: Induction of apoptosis in human MGC803 cells assessed as nuclear condensation at 6 to 10 uM after 48 hrs by Hoechst 33258-staining based fluorescent microscopy; assay type: functional, cell-based
Summary of the method: (§6)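 MGC-803 cells incubated at the indicated concentrations for 48 h. Nuclei then stained (legend says DAPI; methods say Hoechst 33258) and viewed by fluorescence microscopy at ×400.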

[22] = test system: MGC-803; assay: Induction of apoptosis in human MGC803 cells assessed as chromatin condensation at 6 to 10 uM after 48 hrs by Hoechst 33258-staining based fluorescent microscopy; assay type: functional, cell-based; summary of the method: as §6
[23] = test system: MGC-803; assay: Induction of apoptosis in human MGC803 cells assessed as increase in Bax expression after 48 hrs by Western blot analysis; assay type: functional, cell-based; summary of the method: as §2
[24] = test system: MGC-803; assay: Cell cycle arrest in human MGC803 cells assessed as accumulation at S phase at 8 uM after 48 hrs by propidium iodide-staining based flow cytometry (25.56%); assay type: functional; summary of the method: as §4
[25] = test system: MGC-803; assay: Induction of apoptosis in human MGC803 cells assessed as viable cells at 6 uM after 48 hrs Annexin V-FITC/propidium iodide based flow cytometry (96.5%); assay type: functional; details: MGC-803, 48 h, read-out: Activity; summary of the method: as §3
[26] = test system: MGC-803; assay: Induction of mitochondrial membrane potential loss in human MGC803 cells assessed as collapse of the mitochondrial membrane potential at 8 uM after 48 hrs by JC-1 staining based flow cytometry (reference value: 4.1%); assay type: functional; summary of the method: as §5
[27] = test system: MGC-803; assay: Cell cycle arrest in human MGC803 cells assessed as accumulation at G2/M phase at 6 uM after 48 hrs by propidium iodide-staining based flow cytometry (19.75%); assay type: functional; summary of the method: as §4
[28] = test system: MGC-803; assay: Induction of apoptosis in human MGC803 cells assessed as late apoptotic cells at 6 uM after 48 hrs Annexin V-FITC/propidium iodide based flow cytometry (1%); assay type: functional; summary of the method: as §3
[29] = test system: MGC-803; assay: Inhibition of colony formation in human MGC803 cells up to 8 uM after 7 days; assay type: functional, cell-based
Summary of the method: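 MGC-803 cells treated at various concentrations for about a week. Colonies then imaged and compared with untreated control.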

[30] = test system: GES1; assay: Cytotoxicity against human GES-1 cells after 48 hrs by MTT assay; assay type: cell-based; details: GES1, 48 h
[31] = test system: MGC-803; assay: Induction of apoptosis in human MGC803 cells assessed as decrease in Bcl2 expression up to 10 uM after 48 hrs by Western blot analysis; assay type: functional, cell-based
[32] = test system: MGC-803; assay: Induction of apoptosis in human MGC803 cells assessed as late apoptotic cells at 8 uM after 48 hrs Annexin V-FITC/propidium iodide based flow cytometry (1%); assay type: functional; summary of the method: as §3
[33] = test system: MGC-803; assay: Induction of morphological changes in human MGC803 cells assessed as formation of cell debris at 6 to 10 uM after 48 hrs by inverted microscopic analysis; assay type: functional, cell-based
Summary of the method: (§7)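 MGC-803 cells incubated at 0, 6, 8 or 10 µM for 48 h. Morphology then recorded under an inverted microscope at ×400.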

[34] = test system: MGC-803; assay: Cell cycle arrest in human MGC803 cells assessed as accumulation at S phase at 6 uM after 48 hrs by propidium iodide-staining based flow cytometry (25.56%); assay type: functional; summary of the method: as §4
[35] = test system: MGC-803; assay: Induction of apoptosis in human MGC803 cells assessed as viable cells at 8 uM after 48 hrs Annexin V-FITC/propidium iodide based flow cytometry (96.5%); assay type: functional; details: MGC-803, 48 h, read-out: Activity; summary of the method: as §3
[36] = test system: MGC-803; assay: Induction of apoptosis in human MGC803 cells assessed as nuclear fragmentation at 6 to 10 uM after 48 hrs by Hoechst 33258-staining based fluorescent microscopy; assay type: functional, cell-based; summary of the method: as §6
[37] = test system: MGC-803; assay: Induction of apoptosis in human MGC803 cells assessed as necrotic cells at 6 uM after 48 hrs Annexin V-FITC/propidium iodide based flow cytometry (0.1%); assay type: functional; summary of the method: as §3
[38] = test system: MGC-803; assay: Cell cycle arrest in human MGC803 cells assessed as accumulation at G1 phase at 6 uM after 48 hrs by propidium iodide-staining based flow cytometry (50.18%); assay type: functional; summary of the method: as §4
[39] = test system: MGC-803; assay: Induction of morphological changes in human MGC803 cells assessed as rounding up of cells at 6 to 10 uM after 48 hrs by inverted microscopic analysis; assay type: functional, cell-based; summary of the method: as §7
[40] = test system: MGC-803; assay: Induction of mitochondrial membrane potential loss in human MGC803 cells after 48 hrs by JC-1 staining based flow cytometry; assay type: functional, cell-based; summary of the method: as §5
[41] = test system: MGC-803; assay: Induction of mitochondrial membrane potential loss in human MGC803 cells assessed as collapse of the mitochondrial membrane potential at 6 uM after 48 hrs by JC-1 staining based flow cytometry (reference value: 4.1%); assay type: functional; summary of the method: as §5

Structure (SMILES): COc1ccc(C(=O)/C=C/c2ccc(-n3cc(CSc4nnc(-c5ccccc5)c(-c5ccccc5)n4)nn3)cc2)cc1
IC50 [1]: 36.7 µM | IC50 [2]: > 100 µM | IC50 [3]: > 100 µM

Structure (SMILES): Brc1ccc(Cn2cc(CSc3nnc(-c4ccccc4)c(-c4ccccc4)n3)nn2)cc1
IC50 [1]: > 100 µM | IC50 [2]: 22 µM | IC50 [3]: > 100 µM

Structure (SMILES): C#CCSc1nnc(-c2ccccc2)c(-c2ccccc2)n1
IC50 [1]: > 100 µM | IC50 [2]: > 100 µM | IC50 [3]: > 100 µM

Structure (SMILES): NS(=O)(=O)c1ccc(-n2cc(CSc3nnc(-c4ccccc4)c(-c4ccccc4)n3)nn2)cc1
IC50 [1]: > 100 µM | IC50 [2]: > 100 µM | IC50 [3]: > 100 µM

The next lines start with results.

IC50 [1]: > 100 µM | IC50 [2]: > 100 µM
Structure (SMILES): c1ccc(-c2nnc(SCc3cn(Cc4ccc5ccccc5c4)nn3)nc2-c2ccccc2)cc1
IC50 [3]: > 100 µM

IC50 [1]: > 100 µM | IC50 [2]: 57.8 µM
Structure (SMILES): O=c1cc(OCCCn2cc(CSc3nnc(-c4ccccc4)c(-c4ccccc4)n3)nn2)c2ccccc2o1
IC50 [3]: > 100 µM

IC50 [1]: > 100 µM | IC50 [2]: 92.3 µM
Structure (SMILES): O=c1ccc2ccc(OCCCn3cc(CSc4nnc(-c5ccccc5)c(-c5ccccc5)n4)nn3)cc2o1
IC50 [3]: > 100 µM

IC50 [1]: 7.59 µM | IC50 [2]: 10.6 µM
Structure (SMILES): Fc1ccc(Cn2cc(CSc3nnc(-c4ccccc4)c(-c4ccccc4)n3)nn2)cc1
Activity [4]: Active | Activity [5]: Dose-dependent effect | Activity [6]: Dose-dependent effect | Activity [7]: 0.2% | Activity [8]: 16.9% | Activity [9]: 8.2% | Activity [10]: Dose-dependent effect | Activity [11]: 27.3% | Activity [12]: Dose-dependent effect | Activity [13]: 30.03% | Activity [14]: Dose-dependent effect | Activity [15]: 42.9% | Activity [16]: 0.1% | Activity [17]: 27.5% | Activity [18]: 34.39% | viability at 10 µM [19]: 45.1% | Activity [20]: Dose-dependent effect | Activity [21]: Active | Activity [22]: Active | Activity [23]: Dose-dependent effect | Activity [24]: 25.87% | viability at 6 µM [25]: 88.7% | Activity [26]: 17% | Activity [27]: 26.75% | Activity [28]: 2.9% | inhibition [29]: Dose-dependent effect | IC50 [30]: 31.7 µM | Activity [31]: Active | Activity [32]: 7% | Activity [33]: Active | Activity [34]: 25.11% | viability at 8 µM [35]: 75.9% | Activity [36]: Active | Activity [37]: 0.2% | Activity [38]: 41.49% | Activity [39]: Active | Activity [40]: Dose-dependent effect | Activity [41]: 5.2% | IC50 [3]: 19.1 µM

IC50 [1]: 13.2 µM | IC50 [2]: 14.7 µM
Structure (SMILES): Clc1ccc(Cn2cc(CSc3nnc(-c4ccccc4)c(-c4ccccc4)n3)nn2)cc1
IC50 [3]: 24.2 µM
